A short description of data set [1]: Clearance in human liver microsomes in presence of NADPH. Type of data set: ADME, Microsome. The essentials:
(§1)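 Stability in human and mouse liver microsomes incubated with an NADPH regenerating system; half-life (min) and hepatic clearance (mL/min/kg) determined.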

Data set [2] concerns the target T1, Interferon-inducible protein AIM2 (Homo sapiens) (UniProt O14862).
T1 sequence (whole entry): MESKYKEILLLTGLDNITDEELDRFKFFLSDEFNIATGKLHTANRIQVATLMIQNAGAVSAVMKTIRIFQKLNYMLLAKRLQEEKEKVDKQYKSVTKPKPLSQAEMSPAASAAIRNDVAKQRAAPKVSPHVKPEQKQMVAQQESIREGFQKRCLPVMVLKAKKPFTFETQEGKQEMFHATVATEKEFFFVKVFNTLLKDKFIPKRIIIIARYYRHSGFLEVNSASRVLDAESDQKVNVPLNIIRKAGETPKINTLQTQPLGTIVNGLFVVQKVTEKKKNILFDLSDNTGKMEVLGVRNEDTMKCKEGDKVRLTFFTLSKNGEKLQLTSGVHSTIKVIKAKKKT
The data set is described as follows: Inhibition of AIM2 inflammasome (unknown origin) activation in bone marrow derived macrophages assessed as inhibition of poly(dA:dT)-induced IL-1beta secretion at 5 uM by ELISA. The essentials: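 LPS-primed BMDMs treated with compound (5 μM), then transfected with poly(dA:dT) (0.5 µg/ml) using Lipofectamine for various times; supernatant IL-1β by ELISA.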

For data set [3], the target named is T2, NACHT, LRR and PYD domains-containing protein 3 (Homo sapiens, UniProt Q96P20). Nature of the data set: Inhibition of NLRP3 inflammasome (unknown origin) activation in LPS-primed bone marrow derived macrophages assessed as inhibition of IL-1beta secretion in presence of mono sodium urate by ELSIA. The essentials: (§2)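 LPS-primed BMDMs treated with compound (5 μM) and stimulated with nigericin (10 µM), ATP (2.5 mM) or MSU (150 µg/mL), over a time course or at increasing agonist doses; secreted IL-1β by ELISA.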
T2 sequence (Q96P20 whole entry, the tested form may be a part): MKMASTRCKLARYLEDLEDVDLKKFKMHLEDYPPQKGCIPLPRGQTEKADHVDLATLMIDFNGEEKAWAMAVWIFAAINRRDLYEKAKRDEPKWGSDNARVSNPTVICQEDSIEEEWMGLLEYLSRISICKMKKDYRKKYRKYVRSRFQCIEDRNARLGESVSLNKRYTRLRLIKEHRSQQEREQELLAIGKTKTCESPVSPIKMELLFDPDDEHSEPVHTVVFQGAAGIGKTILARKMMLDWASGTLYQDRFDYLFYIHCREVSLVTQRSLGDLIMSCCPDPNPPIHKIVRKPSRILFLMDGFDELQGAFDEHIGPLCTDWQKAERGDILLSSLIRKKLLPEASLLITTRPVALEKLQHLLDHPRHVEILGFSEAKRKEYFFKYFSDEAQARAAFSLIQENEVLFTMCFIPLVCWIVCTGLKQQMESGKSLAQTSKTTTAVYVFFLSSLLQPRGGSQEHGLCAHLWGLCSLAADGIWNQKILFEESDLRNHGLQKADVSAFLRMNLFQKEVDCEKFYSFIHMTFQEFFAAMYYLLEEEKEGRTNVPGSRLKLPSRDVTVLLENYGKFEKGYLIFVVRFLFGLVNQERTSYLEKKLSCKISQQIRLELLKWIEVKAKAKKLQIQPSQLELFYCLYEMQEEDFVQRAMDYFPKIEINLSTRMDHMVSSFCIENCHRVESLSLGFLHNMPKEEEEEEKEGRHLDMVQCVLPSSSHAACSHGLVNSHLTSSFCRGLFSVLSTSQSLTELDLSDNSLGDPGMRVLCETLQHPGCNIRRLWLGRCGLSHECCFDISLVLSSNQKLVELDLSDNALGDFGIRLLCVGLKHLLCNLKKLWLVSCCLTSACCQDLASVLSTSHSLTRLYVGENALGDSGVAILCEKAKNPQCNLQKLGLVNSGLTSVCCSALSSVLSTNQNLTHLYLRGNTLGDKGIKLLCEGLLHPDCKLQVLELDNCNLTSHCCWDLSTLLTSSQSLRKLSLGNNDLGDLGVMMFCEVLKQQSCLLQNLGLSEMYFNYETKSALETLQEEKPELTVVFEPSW

The target in data set [4] is T2, NACHT, LRR and PYD domains-containing protein 3. Nature of the data set: Inhibition of NLRP3 inflammasome (unknown origin) activation in LPS-primed bone marrow derived macrophages assessed as inhibition of IL-1beta secretion in presence of nigericin by ELISA. The essentials: (§3)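 BMDMs pretreated with varied doses of compound, then LPS-primed and stimulated with nigericin; IL-1β in supernatant by ELISA, normalized to DMSO-treated control; IC50 given as mean ± SD.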

For data set [5] the target is unchanged. The data set is described as follows: Inhibition of NLRP3 inflammasome (unknown origin) activation in bone marrow derived macrophage cells assessed as effect on ATP-induced TNF-alpha secretion at 5 uM by ELISA. The gist of the method: (§4)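 LPS-primed BMDMs given compound (5 μM), then nigericin (10 µM), ATP (2.5 mM) or MSU (150 µg/mL); TNF-α in supernatant measured by ELISA.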
(An ELISA detects its analyte on a solid surface through an enzyme-linked reagent.)

Data set [6] has the same target. Nature of the data set: Inhibition of NLRP3 inflammasome (unknown origin) activation in bone marrow derived macrophage cells assessed as effect on nigericin-induced TNF-alpha secretion at 5 uM by ELISA. The gist of the method: as §4
Data set [7] has the same target. The data set is described as follows: Inhibition of NLRP3 inflammasome (unknown origin) activation in LPS-primed bone marrow derived macrophage cells at 10 uM in presence of mono sodium urate relative to control.
The target is the same in data set [8]. The data set is described as follows: Inhibition of NLRP3 inflammasome (unknown origin) activation in LPS-primed bone marrow derived macrophages assessed as inhibition of IL-1beta secretion at 5 uM in presence of nigericin by ELISA. The settings on record: TDE = time-dependent effect. The essentials:
as §2

Data set [9] is described as follows: AUC in po or iv qd dosed Sprague-Dawley rat. Type of data set: ADME, organism-based. To be noted: in vivo. The essentials:
(§5)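 Sprague-Dawley rats given a single intravenous or oral dose; pharmacokinetic parameters (half-life, AUC, bioavailability) derived from the plasma profile.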

Data set [10] has as its target NLR family CARD domain-containing protein 4 (Homo sapiens) (UniProt Q9NPP4). Nature of the data set: Inhibition of NLRC4 inflammasome (unknown origin) activation in bone marrow derived macrophages assessed as inhibition of Salmonella-induced IL-1beta secretion at 5 uM by ELISA. The gist of the method: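 LPS-primed BMDMs treated with compound (5 μM), then infected with Salmonella typhimurium for different times; supernatant IL-1β by ELISA.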

The nature of data set [11]: Oral bioavailability in Sprague-Dawley rat administered as single dose. Type of data set: ADME, organism-based. The settings on record: in vivo. The gist of the method: as §5
In data set [12] the target is T2, NACHT, LRR and PYD domains-containing protein 3. Nature of the data set: Inhibition of NLRP3 inflammasome (unknown origin) activation in LPS-primed bone marrow derived macrophages assessed as inhibition of IL-1beta secretion at 5 uM in presence of mono sodium urate by ELISA. To be noted: TDE = time-dependent effect. The essentials:
as §2

Data set [13] is described as follows: Half life in mouse liver microsomes in presence of NADPH. Type of data set: ADME, Microsome. The essentials:
as §1
For orientation: Liver microsomes are a subcellular fraction often used to study metabolism.

The nature of data set [14]: Clearance in mouse liver microsomes in presence of NADPH. Format: ADME, Microsome. The essentials: as §1
For data set [15], the target named is T2, NACHT, LRR and PYD domains-containing protein 3. The data set is described as follows: Inhibition of NLRP3 inflammasome (unknown origin) activation in LPS-primed bone marrow derived macrophage cells assessed as effect on IL-1beta production in presence of nigericin by ELISA. The essentials:
as §3

Data set [16] has as its system Mus musculus. Nature of the data set: In vivo inhibition of NLRP3 inflammasome activation in mouse model of cryopyrin-associated auto-inflammatory syndrome. Format: functional, organism-based.
A short description of data set [17]: Half life in human liver microsomes in presence of NADPH. Format: ADME, Microsome. The essentials:
as §1

The target in data set [18] is T2, NACHT, LRR and PYD domains-containing protein 3. Nature of the data set: Inhibition of NLRP3 inflammasome (unknown origin) activation in bone marrow derived macrophage cells assessed as effect on mono sodium urate-induced TNF-alpha secretion at 5 uM by ELISA. The essentials:
as §4

Data set [19] shares this target. Nature of the data set: Inhibition of NLRP3 inflammasome (unknown origin) activation in LPS-primed bone marrow derived macrophages assessed as inhibition of IL-1beta secretion in presence of ATP by ELISA. The essentials:
as §2

Data set [20] is filed under the species Mus musculus. Nature of the data set: Reversal of NLRP3 mediated metabolic disorder in mouse model of diabetes. Format: functional, organism-based.
Data set [21] addresses T2, NACHT, LRR and PYD domains-containing protein 3. The data set is described as follows: Inhibition of NLRP3 inflammasome (unknown origin) activation in LPS-primed bone marrow derived macrophages assessed as inhibition of IL-1beta secretion at 5 uM in presence of ATP by ELISA. To be noted: TDE = time-dependent effect. The essentials:
as §2

The source made the active and inactive calls.

The values below come from ChEMBL document CHEMBL4627283, “Discovery and optimization of 4-oxo-2-thioxo-thiazolidinones as NOD-like receptor (NLR) family, pyrin domain-containing protein 3 (NLRP3) inhibitors” (Bioorg Med Chem Lett, 2020).

As a reminder, the inhibition is the relative decrease from the control value, in per cent. The term AUC denotes the area under the concentration-time curve, a measure of exposure. Low values mean low exposure, high ones high exposure. For orientation: bioavailability means the share of a dose that reaches the circulation, judged against a reference dose that is usually intravenous. Low readings indicate little systemic uptake, high ones much systemic uptake. A word on the half-life: it is the time needed for the level to fall by half in the phase considered. Usually IC50 stands for the concentration that inhibits the measured activity by half.

Chain of NLR family CARD domain-containing protein 4 (Homo sapiens) (Q9NPP4 whole entry, the tested form may be a part): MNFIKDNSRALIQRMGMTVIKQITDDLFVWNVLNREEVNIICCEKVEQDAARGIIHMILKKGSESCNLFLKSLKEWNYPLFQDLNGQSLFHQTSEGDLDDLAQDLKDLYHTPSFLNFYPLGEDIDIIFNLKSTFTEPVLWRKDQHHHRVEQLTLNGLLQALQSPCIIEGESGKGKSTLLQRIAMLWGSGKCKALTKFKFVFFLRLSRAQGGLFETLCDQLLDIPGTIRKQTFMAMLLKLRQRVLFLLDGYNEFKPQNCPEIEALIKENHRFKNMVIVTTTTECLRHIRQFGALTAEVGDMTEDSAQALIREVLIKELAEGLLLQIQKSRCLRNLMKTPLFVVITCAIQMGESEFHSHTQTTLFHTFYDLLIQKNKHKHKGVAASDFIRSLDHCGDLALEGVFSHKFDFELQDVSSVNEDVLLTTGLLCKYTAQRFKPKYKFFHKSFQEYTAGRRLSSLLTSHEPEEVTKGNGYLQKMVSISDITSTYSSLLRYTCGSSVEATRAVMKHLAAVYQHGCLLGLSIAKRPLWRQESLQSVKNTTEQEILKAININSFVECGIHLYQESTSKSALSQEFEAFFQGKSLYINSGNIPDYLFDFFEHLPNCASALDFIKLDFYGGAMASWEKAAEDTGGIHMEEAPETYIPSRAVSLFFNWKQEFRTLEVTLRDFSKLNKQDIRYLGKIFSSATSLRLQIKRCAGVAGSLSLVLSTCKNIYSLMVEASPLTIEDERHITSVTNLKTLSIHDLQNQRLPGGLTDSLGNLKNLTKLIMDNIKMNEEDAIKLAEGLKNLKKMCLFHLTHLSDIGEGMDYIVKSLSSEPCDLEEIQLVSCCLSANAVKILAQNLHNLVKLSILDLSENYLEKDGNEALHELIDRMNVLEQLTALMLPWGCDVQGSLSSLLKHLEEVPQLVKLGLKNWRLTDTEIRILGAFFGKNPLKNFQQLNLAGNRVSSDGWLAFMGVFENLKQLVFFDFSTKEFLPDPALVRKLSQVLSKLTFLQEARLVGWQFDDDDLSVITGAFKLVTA

In the case of `O=C(O)c1ccc(/C=C2\SC(=S)N(Cc3cccc(C(F)(F)F)c3)C2=O)cc1`, the CLhep predicted in data set [1] is < 4.7 mL/min/kg; in data set [14] it was < 20.7 mL/min/kg. The inhibition result in data set [2], in data set [5], in data set [6], in data set [10] and in data set [18] was “inactive” in each case. Further, the inhibition result in [3] was “Dose-dependent effect”; in [4] it was “Dose-dependent effect”; in data set [7], 83%; in [8], “Tde”; in [12] it was “Tde”; in data set [19], “Dose-dependent effect”. Besides, in data set [21], the inhibition result is “Tde”. In [9], the AUC was 1930 ng·h/mL. Besides, the bioavailability in [11] was found to be 27%. Besides, the half-life in data set [13] and in [17] was > 2.42 h throughout. Moreover, the IC50 in [15] was 2400 nM. In the data set on Mus musculus [16], the inhibition result is “Active”. In addition, the outcome in the data set listed under Mus musculus [20] was Active.
